ChEMBL document CHEMBL1124412, “Long acting dihydropyridine calcium antagonists. 2. 2-[2-Aminoheterocycloethoxy]methyl derivatives” (J Med Chem, 1989)

Columns and labels:
Cavia porcellus = organism: Cavia porcellus; test: In vitro assessment of negative inotropy in the isolated Langendorff perfused guinea pig heart; type: functional
Canis familiaris = test: Percent decrease in coronary vascular resistance in dogs at 150 u/kg intravenous dose; type: functional, Canis lupus familiaris
Outline: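 Anaesthetized beagle dogs were implanted with catheters for blood pressure, left ventricular pressure and intravenous dosing, and given 150 µg/kg i.v. Coronary blood flow was measured by hydrogen clearance with platinum electrodes in the coronary sinus and femoral artery, and cardiac output by thermodilution. Coronary vascular resistance was derived from these measurements, and the duration-of-action half-life was followed in hours.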

Rattus norvegicus = organism: Rattus norvegicus; test: Concentration required to inhibit calcium-induced constriction of potassium-depolarized rat aorta by 50%; type: functional

SMILES | IC50 (Rattus norvegicus) [nM] | pIC25 (Cavia porcellus) | Decrease in CVR (Canis familiaris) [%]
CCO/C(O)=C1\C(COCCNc2ccnc(O)n2)=NC(C)=C(C(=O)OC)C1c1cccc(Cl)c1Cl (stereo unspecified) | 1.58 | 6.7 | 62
CCO/C(O)=C1\C(COCCNc2nccc(O)n2)=NC(C)=C(C(=O)OC)C1c1cccc(Cl)c1Cl (stereo unspecified) | 2.51 | 6.7 | 70
CCO/C(O)=C1\C(COCCNc2cc(Cl)ncn2)=NC(C)=C(C(=O)OC)C1c1cccc(Cl)c1Cl (stereo unspecified) | 12.6 | 7.7 | 
CCO/C(O)=C1\C(COCCNc2nccnc2Cl)=NC(C)=C(C(=O)OC)C1c1cccc(Cl)c1Cl (stereo unspecified) | 2.51 | 7.4 | 
CCO/C(O)=C1\C(COCCNc2cc(NC)ncn2)=NC(C)=C(C(=O)OC)C1c1cccc(Cl)c1Cl (stereo unspecified) | 3.16 | 7.2 | 
COC(=O)C1=C(C)NC(C)=C(C(=O)OC)C1c1ccccc1[N+](=O)[O-] [NIFEDIPINE] |  | 7.5 | 77
CCO/C(O)=C1\C(COCCNc2n[s+]([O-])nc2OC)=NC(C)=C(C(=O)OC)C1c1cccc(Cl)c1Cl (stereo unspecified) | 10 | 7.1 | 
CCO/C(O)=C1\C(COCCNc2nc(O)cc(-c3ccccc3)n2)=NC(C)=C(C(=O)OC)C1c1cccc(Cl)c1Cl (stereo unspecified) | 7.94 | 6.9 | 
CCO/C(O)=C1\C(COCCNc2cc(O)ncn2)=NC(C)=C(C(=O)OC)C1c1cccc(Cl)c1Cl (stereo unspecified) | 1.26 | 7.2 | 
CCO/C(O)=C1\C(COCCNC2=NC(=O)C(C)(C)N2)=NC(C)=C(C(=O)OC)C1c1cccc(Cl)c1Cl (stereo unspecified) | 20 | 6.2 | 
CCOC(=O)NC(=S)NCCOCC1=C(C(=O)OCC)C(c2cccc(Cl)c2Cl)/C(=C(\O)OC)C(C)=N1 (stereo unspecified) | 31.6 | 6.2 | 
CCO/C(O)=C1\C(COCCNc2n[s+]([O-])nc2N)=NC(C)=C(C(=O)OC)C1c1cccc(Cl)c1Cl (stereo unspecified) | 15.8 | 7 | 
CCO/C(O)=C1\C(COCCNc2nccnc2NC)=NC(C)=C(C(=O)OC)C1c1cccc(Cl)c1Cl (stereo unspecified) | 5.01 | 7 | 
CCO/C(O)=C1\C(COCC/N=C(/N)S)=NC(C)=C(C(=O)OC)C1c1cccc(Cl)c1Cl (stereo unspecified) | 1 | 7.2 | 
CCO/C(O)=C1\C(COCCNc2nc(O)cs2)=NC(C)=C(C(=O)OC)C1c1cccc(Cl)c1Cl (stereo unspecified) | 20 | 6.1 | 

Now from value to compound, other results behind:

IC50 (Rattus norvegicus) [nM] | SMILES | pIC25 (Cavia porcellus) | Decrease in CVR (Canis familiaris) [%]
6.31 | CCO/C(O)=C1\C(COCCNc2n[nH]c(N)n2)=NC(C)=C(C(=O)OC)C1c1cccc(Cl)c1Cl (stereo unspecified) | 6.3 | 70
3.98 | CCO/C(O)=C1\C(COCCNc2nc(N)n(C)n2)=NC(C)=C(C(=O)OC)C1c1cccc(Cl)c1Cl (stereo unspecified) | 6.8 | 
316 | CCO/C(O)=C1\C(COCCNc2n[nH]c(N)n2)=NC(C)=C(C(=O)OC)C1c1cccnc1Cl (stereo unspecified) | 6 | 
10 | CCO/C(O)=C1\C(COCCNc2n[nH]c(O)n2)=NC(C)=C(C(=O)OC)C1c1cccc(Cl)c1Cl (stereo unspecified) | 6.4 | 
3.98 | CCO/C(O)=C1\C(COCCNc2n[nH]c(N)n2)=NC(C)=C(C(=O)OC)C1c1cccc(C(F)(F)F)c1Cl (stereo unspecified) | 6.3 | 
126 | CCO/C(O)=C1\C(COCCNc2n[nH]c(N)n2)=NC(C)=C(C(=O)OC)C1c1cccc(Cl)c1 (stereo unspecified) |  | 
100 | CCO/C(O)=C1\C(C)=NC(COCCNc2n[nH]c(N)n2)=C(C(=O)OC)C1c1cccc(Cl)c1Cl (stereo unspecified) | 5.5 | 
20 | CCO/C(O)=C1\C(COCCNc2n[nH]c(N)n2)=NC(C)=C(C(=O)OC)C1c1ccccc1Cl (stereo unspecified) | 6.2 | 
3.16 | CCO/C(O)=C1\C(COCCNc2noc(N)n2)=NC(C)=C(C(=O)OC)C1c1cccc(Cl)c1Cl (stereo unspecified) | 7.3 | 76
